# This excerpt belongs to a sample that is enriched for hits.
# INS promoter act – activators of insulin promoter-driven GFP, primary screen, imaging, TRM-6 cells (human fetal islet line), eGFP reporter, cell count | plate-scaled: unstimulated 0, stimulated control 100 | activation, % at 2 µM | hit rate 0.81% among 130,000;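 active = activation at 2 µM above a set limit, confirmed on inspection of the cell images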;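 note: share of cells whose green reporter signal exceeds an intensity cutoff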
#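 Assay system: TRM-6 insulin promoter–eGFP reporter cells / Input: 1,000 cells per well / Medium: Low-glucose (5.5 mM) medium with tamoxifen / Also added: tamoxifen inducer, 0.75 µM, in seeding medium / Timing: overnight tamoxifen, then two-day compound incubation at 37 °C / Signal: automated fluorescence imaging of paraformaldehyde-fixed, Hoechst-counterstained cells, green channel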
# An asterisk follows results filed as active; + = active, no number.
SMILES,INS promoter act
CCN(CC(=O)Nc1cc(Cl)ccc1C)c1ncnc2sc(C)c(C)c12,0.0
Cc1ccc(NC(=O)CCSCCC(=O)Nc2ccc(C)c(C)c2)cc1C,2.6
O=C(CSCc1cccc(Cl)c1)Nc1ccccc1-c1ccccc1,8.1
COc1ccccc1N1CCN(c2nc3c(C)cccn3c(=O)c2C=O)CC1,2.2
CCOC(=O)C1=C(C)Nc2ccccc2N=C1NC(=O)Cc1ccc(Br)cc1,222.6*
CCCc1cc(=O)n2c([nH]c3ccccc32)c1C#N,7.1
COc1ccc(/C=C2\SC(=O)NC2=S)cc1OC,9.1
COc1cc(C2C(C#N)=C(N)OC3=C2C(=O)CC(C)(C)C3)ccc1OC(=O)N1CCOCC1 (configuration not stated),600.0*
N#CC1=C(N)C(C#N)(C#N)C(c2ccncc2)C2CN(C(=O)OCc3ccccc3)CC=C12 (configuration not stated),-4.8
CC(=O)N(C)c1ccc(NC(=O)c2ccco2)cc1,-2.9
CN(CC(=O)Nc1ccc(S(=O)(=O)N2CCCC2)cc1)CC(=O)Nc1cccc(F)c1,220.0*
Cc1cc(C(=O)CSc2nnc(N)s2)c(C)n1CCc1ccc(F)cc1,0.0
Cc1nnc(SCC(=O)NCc2ccco2)n1Cc1ccccc1,6.9
O=c1[nH]c2cc3c(cc2cc1CN(CCCO)Cc1nnnn1Cc1ccc(F)cc1)OCO3,0.0
COc1cc(/C=N/Nc2nc(N3CCCC3)nc(N3CCCC3)n2)ccc1O,0.0
CCOC(=O)c1cc2ccccc2n1CCN(CC)CC,77.8*
CCOC(=O)c1ccccc1NC(=O)Cn1cnc2c(cnn2-c2ccc(OC)cc2)c1=O,-75.0
Cc1ccc(-c2noc(CCC(=O)N(C)c3ccccc3C)n2)cc1,276.7
COc1ccc(S(=O)(=O)NCc2ccc(C)cc2)cc1,3.1
CCCNC(=O)c1ccc(CN2CCOCC2)cc1,294.7*
COc1ccc(OCc2nnc(SCC(N)=O)n2-c2ccccc2OC)cc1,160.0*
COc1cc(C(=O)N/N=C2\CCS(=O)(=O)c3ccc(F)cc32)cc(OC)c1OC,-7.7
CN(C)S(=O)(=O)c1ccc(C(=O)Nc2ccccc2F)cc1,7.1
C/C(=N/NC(=O)CCC(=O)Nc1cccc(Cl)c1)c1ccc(C)cc1,-8.3
CCN(CC)CCN(CC(=O)N(C1CCCCC1)C1CCCCC1)C(=O)c1ccco1,7.1
SMILES,INS promoter act
CCn1c(CC(=O)Nc2ccc(C)cc2)nnc1SCC(=O)N1CCN(c2ccccc2)CC1,188.4
CN(C)S(=O)(=O)c1cc(NC2CC(=O)N(c3ccc(F)cc3)C2=O)ccc1Cl (configuration not stated),-5.6
CCCNc1c(F)c(F)c2c(C)c3ccccc3nc2c1F,160.0*
Cc1noc(C)c1CSc1nnc(-c2ccncc2)n1-c1ccc(Cl)c(Cl)c1,5.6
S=C(NCCc1ccccc1)NC1CC2CCC(C1)N2Cc1ccccc1 (configuration not stated),0.0
O=C(NCc1cccnc1)c1ccc(NC(=O)c2ccco2)cc1,-79.0
COCCCNC(=S)NNC(=O)C1CC1c1ccc(C(C)(C)C)cc1 (configuration not stated),788.9*
O=C(NCCCN1CCOCC1)c1ccc(CSCc2cccc(Cl)c2)o1,-6.7
COc1ccccc1NC(=O)c1cc(Cl)ccc1NC(=O)c1ccco1,-86.4
COc1ccccc1-n1c(COc2ccccc2-c2ccccc2)nnc1SCC(=O)c1c(N)n(C)c(=O)n(C)c1=O,-2.0
COC(=O)c1cn(NC(=O)c2ccc([N+](=O)[O-])c(C)c2)c(=O)c2ccccc12,320.5*
COC(=O)C1=C(C)C(c2cccs2)NC(=O)N1C (configuration not stated),-2.6
CCOC(=O)c1cc(C(C)(C)C)oc1CN,-7.4
COc1cccc2cccc(/C=N/n3cnnc3)c12,0.0
COc1ccc(N2CCN(C(=O)CSc3ncnc4c3cnn4-c3ccccc3C)CC2)cc1,-83.3
O=C(c1oc2ccccc2c1CSCc1ccccc1)N1CCN(c2ncccn2)CC1,0.0
COc1cc(OC)cc(C(=O)N[C@H](C(=O)OCC(=O)Nc2ccc(C)cc2C)C(C)C)c1,7.7
O=C(c1ccccc1)c1ccc(CN2C(=O)c3ccccc3C2=O)o1,394.1
CCC1CCCCN1C(=S)Nc1ccc(OC(F)F)cc1 (configuration not stated),-9.4
O=C(CCCOc1ccccc1)Nc1cccc([N+](=O)[O-])c1,-76.9
COc1cc(/C=C/C(=O)N2CCN(c3n[nH]c(=O)[nH]c3=O)CC2)cc(OC)c1OC,8.6
O=C(CSc1ncccn1)NN=C1CCCCCC1,-66.7
COc1cccc(-c2cc(C(=O)NCC3CCCO3)c3ccccc3n2)c1 (configuration not stated),0.0
CC1(C)CN=c2s/c(=C\c3ccc(Cl)cc3)c(=O)n2C1,-6.7
CCN1C(=O)/C(=C\N2CCCc3ccccc32)SC1=S,-7.1
SMILES,INS promoter act
Cc1ccc(CSc2nnc(-c3ccncc3)o2)c(C)c1,3.7
Cc1cc(C2C(C#N)=C(N)SC(N)=C2C#N)c(C)s1,184.6
Cc1ccc(-c2ccc(CCC(=O)O)n2-c2ccc(O)cc2)cc1,-8.6
CSc1ccccc1-c1nnc(-c2ccccc2)o1,9.4
COCCNC(=O)Cn1c(=O)n(CCCCCC(=O)Nc2ccccc2)c(=O)c2sccc21,-3.2
c1ccc(Oc2ccc(-c3ccnc4ncnn34)cc2)cc1,397.1*
O=S(=O)(c1ccccc1)N1CCN=C1SCc1ccccc1,0.0
Cc1cccc(Sc2c(C=O)c3ccccc3n2C)c1,3.6
CCCc1cc(=O)[nH]c(SCc2cccnc2)n1,342.1
COc1ccc(C(=O)Nc2ccc([N+](=O)[O-])cn2)c(OC)c1,-8.8
CCCC(=O)NCCc1ccc(S(N)(=O)=O)cc1,3.4
O=C(CSc1nnc(-c2ccncc2)o1)Oc1ccccc1,690.0*
CC1=C(C(=O)OCc2ccccc2)C(c2ccccc2OC(F)F)NC(=O)N1 (configuration not stated),300.0*
CCc1ccc(C2=NN(CCC(=O)NC(C)CCc3ccccc3)C(=O)CC2)cc1 (configuration not stated),107.1
Cc1cccc2cc3c(N)c(C(=O)N4CCc5ccccc54)sc3nc12,233.3*
O=C1CCCN1c1ccc(S(=O)(=O)Oc2ccc(Cl)cc2)cc1[N+](=O)[O-],4.2
CC(C)(C)NC(=O)c1ccncc1,9.7
O=S(=O)(c1ccccc1)N1CCN(c2nc3ccccc3s2)CC1,3.4
CN(C)S(=O)(=O)c1ccc2oc(SCC(N)=O)nc2c1,0.0
Cc1ccc(S(=O)(=O)Oc2ccccc2/C=N/NC(N)=S)cc1,102.7*

# Source: PubChem
